Results from different studies.
Matrix: plasma

Structure (SMILES)	test system	conditions	AUC(0-t)
COc1ccc(-c2coc3cc(O)cc(O)c3c2=O)cc1	rat	intravenous, 2 mg/kg	0.637 µg·h/mL
CCCCCCCCCC(=O)N[C@@H](Cc1c[nH]c2ccccc12)C(=O)N[C@H](CC(N)=O)C(=O)N[C@@H](CC(=O)O)C(=O)N[C@@H]1C(=O)NCC(=O)N[C@@H](CCCN)C(=O)N[C@@H](CC(=O)O)C(=O)N[C@H](C)C(=O)N[C@@H](CC(=O)O)C(=O)NCC(=O)N[C@H](CO)C(=O)N[C@@H]([C@H](C)CC(=O)O)C(=O)N[C@@H](CC(=O)c2ccccc2N)C(=O)O[C@@H]1C	male Wistar rat	subcutaneous, 125 mg/kg, single dose	2450 µg·h/mL
C=CC(=O)N1CCC[C@@H](n2nc(-c3ccc(Oc4ccccc4)cc3)c3c(N)ncnc32)C1	rat	oral, 40 mg/kg	0.304 µg·h/mL
CONC(=O)c1cccc2c1cc(C)n2-c1nc2c(c(NCc3ccccc3)n1)CCCN2	male Sprague-Dawley rat	oral, 10 mg/kg, single dose	0.0238 µg·h/mL
COc1cc(-c2cc(C(C)=O)n3ccccc23)c(OC)cc1Cn1ccnc1	male Sprague-Dawley rat	oral, 5 mg/kg	2.15 µg·h/mL
C[C@H]1Oc2cc(cnc2N)-c2c(nn(C)c2C#N)CN(C)C(=O)c2ccc(F)cc21	male Sprague-Dawley rat	oral, 10 mg/kg	3.16 µg·h/mL
CC(=O)c1c(C)c2cnc(Nc3ccc(N4CCNCC4)cn3)nc2n(C2CCCC2)c1=O	male Sprague-Dawley rat	intravenous, 5 mg/kg	1.91 µg·h/mL
CCOc1c([C@H](C)n2nc(C)c3c(N)ncnc32)cc(Cl)c(F)c1[C@@H]1CNC(=O)C1	male Sprague-Dawley rat	oral, 2 mg/kg, single dose	4.58 µg·h/mL
Nc1ccn([C@@H]2O[C@H](CO)[C@@H](O)C2(F)F)c(=O)n1	male Sprague-Dawley rat	intraperitoneal, 5 mg/kg	22.9 µg·h/mL
COc1ccc(N(Cc2csc(-c3ccccc3)n2)C(=O)CCCCCC(=O)NO)cc1	female Sprague-Dawley rat	intravenous, 5 mg/kg	0.0299 µg·h/mL
O=C1CCC(N2Cc3cc(C4CCN(Cc5ccccc5)CC4)ccc3C2=O)C(=O)N1 (stereo not drawn)	male Sprague-Dawley rat	oral, 3 mg/kg	0.336 µg·h/mL
Cn1c(=O)c2[nH]cnc2n(C)c1=O	male Sprague-Dawley rat	intravenous, 11.25 mg/kg	24.9 µg·h/mL
CCCCC(=O)Nc1ccc(-c2ccc3ncn(CCC)c(=O)c3c2)cn1	male rat	oral, 10 mg/kg	1.2 µg·h/mL
C=CC(=O)N1CCC([C@@H]2CCNc3c(C(N)=O)c(-c4ccc(Oc5ccccc5)cc4)nn32)CC1	Sprague-Dawley rat	oral, 16 mg/kg	1.45 µg·h/mL
CC(=O)O[C@@H]1CC[C@@]2(C)[C@@H](CC[C@]3(C)[C@@H]2C(=O)C=C2[C@@H]4[C@@H](C)[C@H](C)CC[C@]4(C)CC[C@]23C)[C@@]1(C)C(=O)O	female Wistar rat	oral, 1 mg/kg, single dose	40.9 µg·h/mL
CNC(=O)c1cc(Oc2ccc(NC(=O)Nc3ccc(Cl)c(C(F)(F)F)c3)cc2)ccn1	male Sprague-Dawley rat	oral, 100 mg/kg, single dose	17.7 µg·h/mL
COc1nc(-c2cccc(-c3ccccc3)c2C)ccc1CNCCNC(=O)CCCCCCCCCCC(=O)N1CCN(CCNC(=O)c2cc3c(=O)n4cccc(C)c4nc3n(CCc3cccs3)c2=N)CC1	male Sprague-Dawley rat	intravenous, 2 mg/kg	1.62 µg·h/mL
Cc1ccc2c(c1)C(=O)[C@]1(O)CCN(c3ccc4nc(C)ccc4c3)C1=N2.Cl	male rat	subcutaneous, 40 mg/kg, multiple doses, once daily	20.4 µM·h
